The campaign covered roughly 300,000 compounds. About 4,400 (1.5%) were called active.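 The calls were made as follows: active = mean inhibition across valid replicates above about 55% (limit read from the data); inconclusive = mean below that limit but half or more replicates reach it; inactive = mean below it, under half of replicates reach it.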 For the sample, actives were picked, then their nearest neighbours and some compounds at random.

The nature of the assay: Trypanosoma cruzi replication blockers in host cells – luminescence, NIH3T3 host cells, primary screen (AID 1885).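 Also: signal also drops with host cell toxicity which is not excluded here; 0% = plate median of DMSO wells and 100% = zero luminescence signal; higher percent means less beta-gal luminescence so fewer parasites.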 The following applies: T. cruzi beta-gal in NIH3T3, luminescence, 90 h; active compounds read high; concentration not given here. The method in brief: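 Assay system: NIH/3T3 fibroblasts plus reporter T. cruzi. Amount: NIH/3T3 cells, 5,000 per well. Buffer or medium: DMEM, 2% fetal bovine serum. Doses: compound pinned at 50 nL/well, DMSO. Schedule: ≥90 h infection period, 3 h prior cell attachment. Signal: luminescent β-galactosidase signal after 60 min lysis. Read-out: parasite load inhibition, %.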
With `COc1ccc(NC(=O)N2CCCC(C(=O)Nc3ccccc3OC)C2)cc1` (stereo not drawn), the inhibition is -10.9% (inactive). In the case of `COc1ccccc1NC(=O)CN1CCN(S(=O)(=O)c2ccc(Br)cc2)CC1`, the inhibition was 8.31% (inactive). The same measure for `c1ccc2c(c1)C(=NC1CCCCC1)NC2=NC1CCCCC1`: 55.5% (active); for `Cc1c(C)n2c(SCC(=O)NC3CCCC3)nnc2[nH]c1=O`: -14.6% (inactive); for `CCCCN(C(=O)c1ccc(C)o1)c1c(N)n(CCCC)c(=O)[nH]c1=O`: -0.399% (inactive). The same measure for `O=C(CSc1ccccn1)N1CCN(S(=O)(=O)c2ccc(Cl)cc2)CC1`: -3.29% (inactive); for `CCC(C(=O)NCc1ccc(OC)cc1)n1nc(C)n2c(cc3occc32)c1=O` (stereo not drawn): -2.81% (inactive). For `Cc1cc(C)c2nc(SCCC#N)nc(C)c2c1`, the inhibition was 1.26% (inactive).

Regarding `Cc1cc(C(=O)NC2CCN(Cc3ccccc3)CC2)n[nH]1`, the inhibition was 14.6% (inactive). Take `CCCc1nc2c(c(=O)c3ccccc3n2C)c(=O)n1C1CCCCCC1`: the inhibition was 22.4% (inactive). As for `Cc1ccc(C)c(NC(=S)NNC(=O)c2csc(C)c2)c1`, the inhibition was 6.88% (inactive). `C=CCOc1cccc(C2C(C(=O)c3ccc(C)o3)=C(O)C(=O)N2c2nnc(C)s2)c1` (stereo not drawn): the inhibition is 5.31% (inactive). The same measure for `COC(=O)c1c(C)cc(O)c(C)c1O`: -2.6% (inactive); for `Cc1ccn(C(CC(=O)c2ccc(Br)cc2)C(=O)O)n1` (stereo not drawn): -6.81% (inactive); for `COc1ccc(C)cc1S(=O)(=O)Nc1cc2c3c(c1)CCC(=O)N3CCC2`: -2.17% (inactive). The same measure for `CSc1n[nH]c(=S)n1N`: -10.3% (inactive).

On to `CC(=O)c1nc2ccccc2n1Cc1ccccc1`, for which the inhibition is 8% (inactive).

For the compound `CCCCCOc1ccc(CSC2=NCCN2)cc1[N+](=O)[O-]`, the inhibition was 59.6% (active). The same measure for `Cc1nn(C)cc1/C=N/NC(=O)c1sc2ccccc2c1Cl`: -4.55% (inactive); for `CCc1c(C)nc(SCC(=O)NC2CCCC2)[nH]c1=O`: -9.04% (inactive). Take `Cc1cc(C)n(S(=O)(=O)c2cccc([N+](=O)[O-])c2)n1`: the inhibition is 19.3% (inactive). The same measure for `Clc1ccc(Nc2nc(-c3cccs3)cs2)nc1`: 42.7% (inactive). The same measure for `COc1ccc(NC(=O)CN(C)C(=O)/C=C/c2cn(Cc3ccccc3)nc2-c2cccnc2)cc1`: 4% (inactive); for `CC(C)c1csc(CN2CCC(CO)(Cc3ccccc3)CC2)n1`: 67.1% (active); for `COCCCNC(NC(=O)c1ccc(OC)cc1)C(Cl)(Cl)Cl` (stereo not drawn): -20.9% (inactive). The same measure for `CCCCN(C)CCCNC(=O)c1cc(-c2cccs2)nc2ccccc12`: 63.8% (active); for `COc1ccccc1OCCNC(=O)CCNC(=O)c1ccccc1Cl`: -10.4% (inactive); for `COc1cc(/C=N/NC(=O)CNC(=O)c2ccncc2)ccc1OC(C)=O`: -4.41% (inactive).

In the case of `NC(=O)c1ccc(NC(=O)COC(=O)c2c3c(nc4ccccc24)/C(=C\c2ccc4c(c2)OCO4)CCC3)cc1`, the inhibition is 69.5% (active). Turning to `CC(=O)/C(=N\Nc1ccc(Cl)cc1Cl)Sc1cccc2cccnc12`, the inhibition was 67.6% (active). The same measure for `O=C(NCc1ccncc1)c1ccc(NS(=O)(=O)c2cccc([N+](=O)[O-])c2)cc1`: -11.6% (inactive); for `CCCCCCc1cc2cc(-c3nnc(-c4ccccc4)o3)c(=O)oc2cc1O`: 0.529% (inactive); for `CCCOc1ccc(Cn2ccnc2)cc1[N+](=O)[O-]`: 30.6% (inactive). As for `COc1ccc(N2CCC(CNC(=S)Nc3c(C)cccc3C)C2)cc1` (stereo not drawn), the inhibition is 55.3% (active). With `Cc1cc(S(=O)(=O)Nc2ccc(C(=O)NCC(c3ccco3)N3CCCC3)cc2)ccc1F` (stereo not drawn), the inhibition was 63.7% (active). The same measure for `CC(C)(C)N1C(=O)[C@H]2[C@@H](c3ccc(Br)cc3)N3C(=O)N(c4cccc(Cl)c4)C(=O)[C@@]3(C)[C@H]2C1=O`: -6.33% (inactive); for `Cc1cc(Nc2ccc(Br)cc2)nc2ccccc12`: 32.6% (inactive).

For the compound `CN(N)c1nc(N2CCCC2)nc(N2CCCC2)n1`, the inhibition was -9.95% (inactive). The same measure for `COc1ccc(OCc2cc(C(=O)NCC3(C)COC3)no2)c(Cl)c1`: -0.702% (inactive); for `CCOC(=O)N1CCN(S(=O)(=O)c2ccc(-n3cnnn3)cc2)CC1`: 0.644% (inactive).

For `O=C(N/N=C/c1sc(N2CCCCC2)nc1-c1cccs1)c1cccnc1`, the inhibition was 65% (active). For the compound `S=C(Nc1cccc(Br)c1)N1CCn2cccc2C1c1cccnc1` (stereo not drawn), the inhibition is 72.8% (active).

Regarding `CCOc1ccccc1C1CC(c2ccc(Cl)cc2)Nc2nc(N)nn21` (stereo not drawn), the inhibition was 17.4% (inactive).

In the case of `COc1ccc(-c2nc(CS(=O)(=O)CC(=O)NCc3cccc(Br)c3)c(C)o2)cc1`, the inhibition was -6.3% (inactive). The same measure for `CCCCNC(=O)N1CCCC(N(C)CCc2ccc(OC)c(OC)c2)C1` (stereo not drawn): 37.8% (inactive). Regarding `COC(=O)c1c(-c2ccsc2)oc2ccc(-c3cc(OC)c(OC)c(OC)c3)cc12`, the inhibition is 34% (inactive). The same measure for `O=C(Nc1ccc(Sc2ccc(Br)cc2)cc1)c1ccco1`: -17.4% (inactive); for `COc1ccc(NS(=O)(=O)c2cc(NC(=O)C3CCCCC3)ccc2N2CCOCC2)cc1`: 8.84% (inactive); for `Cc1ccc(S(=O)(=O)CCC(=O)Nc2nnc(CC(C)C)s2)cc1`: -32% (inactive). The same measure for `CCN1CCN(CCNC(=O)c2ccc(/C=C3/Sc4ccccc4N(Cc4cccc(C)c4)C3=O)cc2)CC1`: 59% (active). In the case of `COc1cc(C(=O)N2CCN(C3CCC(C)CC3)CC2)cc(OC)c1OC` (stereo not drawn), the inhibition is 25.8% (inactive). The same measure for `Cc1cc(C(=O)N/N=C/c2ccccc2[N+](=O)[O-])c(C)o1`: -0.35% (inactive); for `Cc1n[nH]c(=O)c2c(NC(=O)COC(=O)c3ncc(Cl)c(Cl)c3Cl)oc(C)c12`: -10.3% (inactive). The same measure for `Cc1occc1C(=O)N/N=C/c1ccc(-c2cccc([N+](=O)[O-])c2)o1`: 67.8% (active). The same measure for `Cc1ccc(NC(=O)CSc2cccc3cccnc23)c(C)c1`: 26.2% (inactive). In the case of `CC(C)CN(C(=O)COC(=O)c1ccc(Cl)c(N)c1)c1c(N)n(Cc2ccccc2)c(=O)[nH]c1=O`, the inhibition was 10.2% (inactive).

Turning to `Cc1ccc(C(=O)NC2CCCC(C)C2C)cc1S(=O)(=O)N1CCCCC1` (stereo not drawn), the inhibition was 19.9% (inactive).

`COc1ccc(C(O)(C2CCCCC2)C(CN2CCCC2)c2ccccc2)cc1` (stereo not drawn): the inhibition is 2.61% (inactive).

In general, inhibition refers to the drop in the measured response relative to a control, in per cent.
